# Experimental data as given in ChEMBL document CHEMBL1122299, “Potential cerebral perfusion agents: synthesis and evaluation of a radioiodinated vinylalkylbarbituric acid analogue” (J Med Chem, 1983).
# Calls of active or inactive are those of the source. No cut-off for these calls is given here.
# Experiments:
# Rattus norvegicus = organism: Rattus norvegicus; test: Uptake in the thyroid or any of the other tissues tested in rats; NS- No significant activity; format: functional, organism-based; details: Thyroid gland
# Summary of the method: (§1)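 Female Fischer 344 rats (10–12 weeks, 170–200 g, food and water ad libitum) received 7.95 μCi of the 125I-labeled barbiturate (sp act ~155 mCi/mmol) in filtered pH 7.4 phosphate buffer via lateral tail vein under ether anesthesia. Four rats per time point were killed at 2 min to 1 day. Thyroid and other organs were excised, rinsed, blotted, weighed and gamma-counted as % injected dose/g.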
# [1] = In vivo deiodination was determined; Resistant; format: functional, organism-based; summary of the method: as §1
structure (smiles),measurement,setting,value
CCOC(=O)C(CC)(CCC/C=C/I)C(=O)O (configuration not stated),Activity,Rattus norvegicus,inactive
same,Activity,[1],Resistant
